Laboratory results published in ChEMBL document CHEMBL1122159, “Effects of certain hallucinogenic amphetamine analogues on the release of [3H]serotonin from rat brain synaptosomes” (J Med Chem, 1982).

How the values were obtained:
Type in all cases: functional
Rattus norvegicus [1] = species: Rattus norvegicus; test: Ability to induce [3H]5-HT release from prelabeled rat whole brain synaptosome preparations and the K value was determined
Procedure, shortened: (§1)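 Rat whole brain homogenised in ice-cold 0.32 M sucrose. Synaptosomes were isolated on a 1.2/0.8 M sucrose step gradient, preincubated 5 min at 37 °C in oxygenated Krebs-Henseleit, then loaded 5 min with [3H]5-HT (10^-7 M). Filter-retained synaptosomes were washed and superfused at 0.5 mL/min. 1-min fractions were counted for 5 min before and 10 min after drug addition. Efflux rate constant K taken from semilog plots; means of 3-4 experiments.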

Rattus norvegicus [2] = species: Rattus norvegicus; test: Ability to induce [3H]-5-HT release from prelabeled rat whole brain synaptosome preparations and the activity was determined as percent of total released
Rattus norvegicus [3] = species: Rattus norvegicus; test: Ability to induce [3H]5-HT release from prelabeled rat whole brain synaptosome preparations; Relative rate of release to that of control was determined; procedure, shortened: as §1
Rattus norvegicus [4] = species: Rattus norvegicus; test: Ability to induce [3H]5-HT release from prelabeled rat whole brain synaptosome preparations at 10e-7 M concentration; procedure, shortened: as §1
Rattus norvegicus [5] = species: Rattus norvegicus; test: Ability to induce [3H]-5-HT release from prelabeled rat whole brain synaptosome preparations at 10e-5 M concentration; procedure, shortened: as §1
Rattus norvegicus [6] = species: Rattus norvegicus; test: Ability to induce [3H]5-HT release from prelabeled rat whole brain synaptosome preparations at 10e-6 M concentration; procedure, shortened: as §1
Rattus norvegicus [7] = species: Rattus norvegicus; test: Ability to induce [3H]5-HT release from prelabeled rat whole brain synaptosome preparations and the K value was determined at 10e-5 M; procedure, shortened: as §1

## CC(C)(N)Cc1ccc2c(c1)OCO2
Rattus norvegicus [1]
  K: 175 min⁻¹
Rattus norvegicus [2]
  Total release: 45.2%
Rattus norvegicus [3]
  Relative rate: 1.09

## CN[C@H](C)Cc1ccc2c(c1)OCO2
Rattus norvegicus [4]
  K: 1.49e+06 min⁻¹
Rattus norvegicus [5]
  K: 2.74e+06 min⁻¹
Rattus norvegicus [6]
  K: 1.73e+06 min⁻¹

## COc1ccc(C[C@@H](C)N)cc1
Rattus norvegicus [4]
  K: 1.39e+06 min⁻¹
Rattus norvegicus [5]
  K: 3.07e+06 min⁻¹
Rattus norvegicus [6]
  K: 2.28e+06 min⁻¹

## C[C@H](N)Cc1ccc2c(c1)OCO2
Rattus norvegicus [4]
  K: 1.78e+06 min⁻¹
Rattus norvegicus [5]
  K: 3.07e+06 min⁻¹
Rattus norvegicus [6]
  K: 2.42e+06 min⁻¹

## COc1ccc(CC(C)(C)N)cc1
Rattus norvegicus [2]
  Total release: 45%
Rattus norvegicus [3]
  Relative rate: 1.06

## COc1ccc(CC(C)N)cc1 (single isomer, unassigned)
Rattus norvegicus [4]
  K: 1.34e+06 min⁻¹
Rattus norvegicus [1]
  K: 280 10e4min-1
Rattus norvegicus [7]
  K: 2.3e+06 min⁻¹
Rattus norvegicus [2]
  Total release: 57.8%
Rattus norvegicus [3]
  Relative rate: 1.76
Rattus norvegicus [6]
  K: 2.55e+06 min⁻¹

## C[C@@H](N)Cc1ccc2c(c1)OCO2
Rattus norvegicus [4]
  K: 2.14e+06 min⁻¹
Rattus norvegicus [5]
  K: 3.21e+06 min⁻¹
Rattus norvegicus [6]
  K: 2.02e+06 min⁻¹

## CN[C@@H](C)Cc1ccc2c(c1)OCO2
Rattus norvegicus [4]
  K: 1.68e+06 min⁻¹
Rattus norvegicus [5]
  K: 2.62e+06 min⁻¹
Rattus norvegicus [6]
  K: 2.84e+06 min⁻¹

## CNC(C)(C)Cc1ccc2c(c1)OCO2
Rattus norvegicus [1]
  K: 169 min⁻¹
Rattus norvegicus [2]
  Total release: 44.3%
Rattus norvegicus [3]
  Relative rate: 1.06
